Test results reported in PubChem BioAssay AID588438 (The Scripps Research Institute Molecular Screening Center, 2011).
Active and inactive are the calls of the source.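 How the source made its calls: active means IC50 of 1 µM or lower against any of the four PAD enzymes tested; inactive means the rest.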

Tests used:
Assay in all cases: PAD isozyme inhibitor IC50 panel – biochemical, colorimetric, BAEE substrate, recombinant PAD1-4, selectivity assay for PAD4 inhibitor project, late-stage follow-up (AID 588438)
[1] = target: Protein-arginine deiminase type-1 (Homo sapiens) (UniProt Q9ULC6); settings: recombinant PAD1-4, BAEE citrulline colorimetric absorbance; PAD1
Protein-arginine deiminase type-1 (Homo sapiens), sequence (Q9ULC6 whole entry, looked up): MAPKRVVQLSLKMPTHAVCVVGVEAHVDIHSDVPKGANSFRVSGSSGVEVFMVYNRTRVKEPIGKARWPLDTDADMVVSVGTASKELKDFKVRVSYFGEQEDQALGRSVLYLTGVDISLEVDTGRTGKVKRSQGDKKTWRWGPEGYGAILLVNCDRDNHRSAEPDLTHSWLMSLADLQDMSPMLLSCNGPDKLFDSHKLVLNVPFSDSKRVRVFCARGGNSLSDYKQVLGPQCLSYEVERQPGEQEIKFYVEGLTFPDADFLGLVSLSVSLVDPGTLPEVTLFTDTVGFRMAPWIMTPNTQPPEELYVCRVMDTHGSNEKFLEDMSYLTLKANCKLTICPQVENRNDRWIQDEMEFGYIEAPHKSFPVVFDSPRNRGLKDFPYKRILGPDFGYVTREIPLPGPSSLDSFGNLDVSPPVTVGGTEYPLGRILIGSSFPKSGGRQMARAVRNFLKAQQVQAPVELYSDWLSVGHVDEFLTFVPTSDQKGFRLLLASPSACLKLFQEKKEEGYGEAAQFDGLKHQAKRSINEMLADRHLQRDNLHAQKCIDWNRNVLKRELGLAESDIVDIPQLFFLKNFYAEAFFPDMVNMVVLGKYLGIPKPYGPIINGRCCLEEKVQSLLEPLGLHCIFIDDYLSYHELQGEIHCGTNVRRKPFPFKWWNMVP
Outline: (§1)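 Material – recombinant PAD1–4 enzymes · Amount – PAD1/PAD4 0.2 µM, PAD2/PAD3 0.5 µM enzyme · Read-out – fitted IC50 of remaining activity · Doses – Seven-concentration inhibitor series per enzyme · Technique – citrulline color absorbance at 540 nm · Replicates – duplicate per concentration · Incubation – 15 min preincubation plus 15 min reaction, 37 °C · Reagent – BAEE arginine substrate at 10 mM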

[2] = target: Protein-arginine deiminase type-2 (Homo sapiens) (UniProt Q9Y2J8); settings: recombinant PAD1-4, BAEE citrulline colorimetric absorbance; PAD2
Protein-arginine deiminase type-2 (Homo sapiens), sequence (Q9Y2J8 whole entry, looked up): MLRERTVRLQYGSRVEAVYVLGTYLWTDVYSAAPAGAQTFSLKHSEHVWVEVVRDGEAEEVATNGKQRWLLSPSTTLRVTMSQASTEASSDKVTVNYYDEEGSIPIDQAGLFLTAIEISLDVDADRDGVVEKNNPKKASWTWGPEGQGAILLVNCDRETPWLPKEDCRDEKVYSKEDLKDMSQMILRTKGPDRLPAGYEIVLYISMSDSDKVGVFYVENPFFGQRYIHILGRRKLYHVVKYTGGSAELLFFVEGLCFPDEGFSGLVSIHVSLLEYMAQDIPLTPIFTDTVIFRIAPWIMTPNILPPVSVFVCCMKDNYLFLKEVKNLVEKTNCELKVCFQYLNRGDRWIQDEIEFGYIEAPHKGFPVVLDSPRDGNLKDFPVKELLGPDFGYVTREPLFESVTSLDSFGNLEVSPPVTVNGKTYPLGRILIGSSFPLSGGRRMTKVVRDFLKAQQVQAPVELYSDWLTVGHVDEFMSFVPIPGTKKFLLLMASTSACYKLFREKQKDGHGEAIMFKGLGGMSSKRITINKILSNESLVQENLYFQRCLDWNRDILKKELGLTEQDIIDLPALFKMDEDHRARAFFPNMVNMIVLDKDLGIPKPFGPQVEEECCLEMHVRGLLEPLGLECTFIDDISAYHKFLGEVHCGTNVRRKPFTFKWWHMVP
Outline: as §1

[3] = target: Protein-arginine deiminase type-3 (Homo sapiens) (UniProt Q9ULW8); settings: recombinant PAD1-4, BAEE citrulline colorimetric absorbance; PAD3
Protein-arginine deiminase type-3 (Homo sapiens), sequence (Q9ULW8 whole entry, looked up): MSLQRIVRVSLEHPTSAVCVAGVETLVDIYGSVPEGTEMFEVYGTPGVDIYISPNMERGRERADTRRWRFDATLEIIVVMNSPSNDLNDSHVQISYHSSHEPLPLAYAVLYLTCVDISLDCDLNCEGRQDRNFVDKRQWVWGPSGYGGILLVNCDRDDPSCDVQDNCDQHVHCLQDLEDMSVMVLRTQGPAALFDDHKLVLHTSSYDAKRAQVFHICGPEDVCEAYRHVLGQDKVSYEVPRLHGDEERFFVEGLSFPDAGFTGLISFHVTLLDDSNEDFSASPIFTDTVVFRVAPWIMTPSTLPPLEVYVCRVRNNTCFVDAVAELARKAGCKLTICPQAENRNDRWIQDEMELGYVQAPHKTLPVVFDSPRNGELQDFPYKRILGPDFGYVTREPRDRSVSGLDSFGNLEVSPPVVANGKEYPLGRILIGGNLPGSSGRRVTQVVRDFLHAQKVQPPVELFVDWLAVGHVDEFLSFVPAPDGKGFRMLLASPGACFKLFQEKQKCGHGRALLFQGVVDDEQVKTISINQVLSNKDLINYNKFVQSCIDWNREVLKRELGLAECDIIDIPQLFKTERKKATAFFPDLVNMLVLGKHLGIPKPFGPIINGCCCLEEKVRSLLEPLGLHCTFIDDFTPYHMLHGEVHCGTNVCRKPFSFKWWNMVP
Outline: as §1

[4] = target: Protein-arginine deiminase type-4 (Homo sapiens) (UniProt Q9UM07); settings: recombinant PAD1-4, BAEE citrulline colorimetric absorbance; PAD4
Protein-arginine deiminase type-4 (Homo sapiens), sequence (Q9UM07 whole entry, looked up): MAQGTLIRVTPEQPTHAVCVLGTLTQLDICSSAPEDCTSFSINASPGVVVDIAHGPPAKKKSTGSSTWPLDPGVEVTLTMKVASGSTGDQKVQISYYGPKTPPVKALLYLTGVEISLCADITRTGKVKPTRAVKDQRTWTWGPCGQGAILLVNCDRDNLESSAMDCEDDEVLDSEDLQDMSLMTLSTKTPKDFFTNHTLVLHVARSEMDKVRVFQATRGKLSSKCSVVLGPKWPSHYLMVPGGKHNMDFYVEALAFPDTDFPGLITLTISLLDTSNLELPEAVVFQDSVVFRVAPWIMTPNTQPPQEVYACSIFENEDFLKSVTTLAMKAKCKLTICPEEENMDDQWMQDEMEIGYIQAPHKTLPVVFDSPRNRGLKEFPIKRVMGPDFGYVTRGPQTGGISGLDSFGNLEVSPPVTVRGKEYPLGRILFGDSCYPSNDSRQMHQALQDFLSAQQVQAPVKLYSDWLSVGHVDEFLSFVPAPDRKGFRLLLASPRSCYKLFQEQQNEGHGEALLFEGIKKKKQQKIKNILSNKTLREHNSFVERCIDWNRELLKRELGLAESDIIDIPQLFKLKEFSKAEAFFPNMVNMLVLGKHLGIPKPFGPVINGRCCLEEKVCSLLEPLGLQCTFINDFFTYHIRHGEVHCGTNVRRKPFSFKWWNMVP
Outline: as §1

For `COC(=O)c1cccc(-c2ccc3c(n2)C(=O)C(N)=CC3=O)n1`, the IC50 [1] was “inactive”, the IC50 [2] was 420 nM and the IC50 [3] was 330 nM. For the same molecule, the IC50 [4] was 880 nM.
